These results are taken from PubChem BioAssay AID2465 (Broad Institute, 2010).

Out of some 24,000 compounds screened, fewer than 10 were called active. The list is a sample of the results. A number with no mark means an inactive call. Rule as the data show it: active = caspase activation above about 5.9%; inconclusive = no clear call, values can overlap the other calls; inactive = below about 2.2%.

This assay is described as follows: Bcl2-A1 antagonists releasing BIM, apoptosis – cell-based, luminescence, HTS, two replicates, primary screen (AID 2465). Conditions: MEF A1-2A-BIM cells, caspase-Glo luminescence, 3 h; active compounds read high; percent of clofoctol response, DMSO zero; concentration not given here. In short, it runs like this: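 Evaluation: Caspase-3/7 activity from luminescence increase | Assay system: A1-2A-BIM mouse embryonic fibroblasts | Quantity: 2500 MEF cells/well | Medium: RPMI-1640 plus 10% FBS | Detection: Caspase-Glo 3/7 luminescence, 1 h at room temperature | Dosing: 50 nL compound per well, pinned | Timing: Cells settled overnight, compound exposure 3 h at 37 °C, 5% CO2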
With `C[C@H]1CN([C@@H](C)CO)C(=O)c2cc(N(C)C)ccc2O[C@@H]1CN(C)S(=O)(=O)c1ccc(Cl)cc1`, the caspase activation was -0.761%.

Take `C[C@H]1CCCCO[C@@H](CN(C)S(=O)(=O)c2ccc(Cl)cc2)[C@@H](C)CN([C@@H](C)CO)C(=O)c2cc(NS(=O)(=O)c3cn(C)cn3)ccc2O1`: the caspase activation is -0.712%.

Consider `C[C@@H]1CN([C@H](C)CO)C(=O)c2cc(NS(=O)(=O)c3ccc(F)cc3)ccc2O[C@@H]1CN(C)S(C)(=O)=O`, for which the caspase activation is -0.125%.

Take `COc1ccc(S(=O)(=O)N(C)C[C@@H]2OCCCC[C@@H](C)Oc3ccc(NC(=O)CCCN(C)C)cc3C(=O)N([C@@H](C)CO)C[C@@H]2C)cc1`: the caspase activation was 0.265%.

On to `COc1ccc(S(=O)(=O)Nc2ccc3c(c2)C(=O)N([C@H](C)CO)C[C@@H](C)[C@H](CN(C)S(=O)(=O)c2ccc(Cl)cc2)OCCCC[C@@H](C)O3)cc1`, for which the caspase activation was -1.08%.

Turning to `C[C@@H]1CCCCO[C@@H](CN(C)Cc2ccc(C(F)(F)F)cc2)[C@H](C)CN([C@H](C)CO)C(=O)c2cc(NS(=O)(=O)c3ccc(F)cc3)ccc2O1`, the caspase activation was -0.24%.

`COc1ccc(NC(=O)Nc2ccc3c(c2)C(=O)N([C@H](C)CO)C[C@H](C)[C@@H](CN(C)Cc2ccccc2)OCCCC[C@H](C)O3)cc1`: the caspase activation was 0.0689%.

In the case of `C[C@@H]1CCCCO[C@H](CN(C)C(=O)Nc2cccc3ccccc23)[C@@H](C)CN([C@@H](C)CO)C(=O)c2cc(NC(=O)Nc3ccc(F)cc3)ccc2O1`, the caspase activation is 0.273%.

As for `Cc1noc(C)c1NC(=O)N(C)C[C@@H]1Oc2c(NC(=O)CCCCCC(=O)Nc3ccccc3N)cccc2C(=O)N([C@H](C)CO)C[C@@H]1C`, the caspase activation is 1.76%.

Consider `C[C@H](CO)N1C[C@H](C)[C@H](CN(C)Cc2ccccc2)OCCCC[C@H](C)Oc2ccc(NC(=O)Cc3ccccc3)cc2C1=O`, for which the caspase activation was -0.193%.

On to `C[C@@H]1CN([C@@H](C)CO)C(=O)c2cccc(NC(=O)CCCCCC(=O)Nc3ccccc3N)c2O[C@H]1CN(C)C(=O)Nc1ccccc1`, for which the caspase activation was 0.335%.

In the case of `Cc1noc(C)c1S(=O)(=O)N(C)C[C@H]1OCCCC[C@H](C)Oc2ccc(NC(=O)c3ccccc3)cc2C(=O)N([C@@H](C)CO)C[C@H]1C`, the caspase activation is -0.984%.

As for `C[C@@H]1CN([C@H](C)CO)C(=O)c2cc(NC(=O)CCCN(C)C)ccc2O[C@H]1CN(C)S(=O)(=O)c1ccc(Cl)cc1`, the caspase activation was -1.33%.

For `C[C@@H]1CCCCO[C@H](CN(C)C(=O)CCCN(C)C)[C@H](C)CN([C@@H](C)CO)C(=O)c2cc(NS(=O)(=O)c3ccc(Cl)cc3)ccc2O1`, the caspase activation was 0.532%.

In the case of `COc1ccc(NC(=O)Nc2ccc3c(c2)CC(=O)N([C@@H](C)CO)C[C@@H](C)[C@H](CN(C)C(=O)NC2CCCCC2)O3)cc1`, the caspase activation is -1.36%.

On to `COc1ccc(S(=O)(=O)N(C)C[C@H]2Oc3c(NS(=O)(=O)c4ccc(F)cc4)cccc3C(=O)N([C@H](C)CO)C[C@H]2C)cc1`, for which the caspase activation was -0.361%.

As to `COC(=O)CCCCCCC(=O)N/N=C/c1ccc(I)cc1`, the caspase activation was 0.387%.

With `C[C@@H]1CN([C@H](C)CO)C(=O)c2cc(NC(=O)Nc3ccc(C(F)(F)F)cc3)ccc2O[C@@H](C)CCCCO[C@@H]1CN(C)Cc1ccc(C(F)(F)F)cc1`, the caspase activation was 0.82%.

As for `C[C@@H]1CN([C@@H](C)CO)C(=O)c2cc(NC(=O)CCCCCC(=O)Nc3ccccc3N)ccc2O[C@@H](C)CCCCO[C@@H]1CN(C)CC1CCCCC1`, the caspase activation is 0.522%.

Regarding `C[C@@H]1CCCCO[C@@H](CN(C)C(=O)C2CCCCC2)[C@H](C)CN([C@H](C)CO)C(=O)c2cc(NC(=O)Cc3ccccc3)ccc2O1`, the caspase activation is 3.18%.

Regarding `C[C@@H]1CCCCO[C@@H](CN(C)S(=O)(=O)c2cccs2)[C@H](C)CN([C@H](C)CO)C(=O)c2cc(NC(=O)CCCN(C)C)ccc2O1`, the caspase activation was 0.621%.

For the compound `Cc1ccc(S(=O)(=O)N(C)C[C@@H]2Oc3ccc(NC(=O)NC4CCCCC4)cc3C(=O)N([C@@H](C)CO)C[C@H]2C)cc1`, the caspase activation was -0.781%.

Take `C[C@H](CO)N1C[C@H](C)[C@H](CN(C)C(=O)Nc2ccccc2)Oc2c(NC(=O)Nc3ccc(C(F)(F)F)cc3)cccc2C1=O`: the caspase activation was -0.159%.

Consider `C[C@@H]1CCCCO[C@@H](CN(C)Cc2ccc(Cl)c(Cl)c2)[C@H](C)CN([C@@H](C)CO)C(=O)c2cc(NS(C)(=O)=O)ccc2O1`, for which the caspase activation is -0.491%.

`Cc1ccc(S(=O)(=O)Nc2ccc3c(c2)C(=O)N([C@@H](C)CO)C[C@@H](C)[C@H](CN(C)Cc2ccc4c(c2)OCO4)OCCCC[C@@H](C)O3)cc1`: the caspase activation was 0.694%.

For the compound `C[C@H](CO)N1C[C@H](C)[C@@H](CN(C)C(=O)Nc2ccc(F)cc2)OCCCC[C@H](C)Oc2ccc(NC(=O)c3ccncc3)cc2C1=O`, the caspase activation is 0.454%.

As for `CC(C)NC(=O)Nc1ccc2c(c1)C(=O)N([C@H](C)CO)C[C@@H](C)[C@@H](CN(C)Cc1ccncc1)O2`, the caspase activation is 1.1%.

As for `C[C@@H]1CN([C@@H](C)CO)C(=O)c2cccc(NS(=O)(=O)c3ccccc3)c2O[C@@H]1CN(C)S(=O)(=O)c1ccc(F)cc1`, the caspase activation was 0.0248%.

As to `COc1ccc(S(=O)(=O)Nc2ccc3c(c2)C(=O)N([C@@H](C)CO)C[C@@H](C)[C@H](CN(C)Cc2ccc(C(F)(F)F)cc2)OCCCC[C@@H](C)O3)cc1`, the caspase activation is -1.2%.

For `C[C@H]1CN([C@@H](C)CO)C(=O)Cc2cc(NS(=O)(=O)c3ccccc3)ccc2O[C@@H]1CN(C)Cc1ccc(C(=O)Nc2ccccc2N)cc1`, the caspase activation is 1.17%.

With `Cc1noc(C)c1NC(=O)N(C)C[C@@H]1OCCCC[C@@H](C)Oc2ccc(NC(=O)C3CCCCC3)cc2C(=O)N([C@@H](C)CO)C[C@H]1C`, the caspase activation was -0.914%.

`C[C@H]1CN([C@@H](C)CO)C(=O)Cc2cc(NC(=O)C3CCCCC3)ccc2O[C@H]1CN(C)C(=O)Nc1ccc(C(F)(F)F)cc1`: the caspase activation was 0.751%.

On to `C[C@@H]1CCCCO[C@H](CN(C)Cc2ccc3c(c2)OCO3)[C@H](C)CN([C@@H](C)CO)C(=O)c2cc(NS(=O)(=O)c3cn(C)cn3)ccc2O1`, for which the caspase activation is -0.23%.

Take `Cc1ccc(S(=O)(=O)Nc2ccc3c(c2)C(=O)N([C@H](C)CO)C[C@@H](C)[C@H](CN(C)C(=O)Nc2ccc(C(F)(F)F)cc2)OCCCC[C@H](C)O3)cc1`: the caspase activation is -0.505%.

On to `COc1ccc(CN(C)C[C@@H]2Oc3ccc(NS(=O)(=O)c4ccc(F)cc4)cc3C(=O)N([C@@H](C)CO)C[C@@H]2C)cc1`, for which the caspase activation was -0.363%.

Turning to `C[C@H]1CN([C@@H](C)CO)C(=O)c2cccc(NS(=O)(=O)c3ccc(Cl)cc3)c2O[C@H]1CN(C)S(=O)(=O)c1ccc(Cl)cc1`, the caspase activation is -1.18%.

For `Cc1ccc(S(=O)(=O)N(C)C[C@@H]2Oc3ccc(NC(=O)Cc4cn(C)c5ccccc45)cc3C(=O)N([C@@H](C)CO)C[C@@H]2C)cc1`, the caspase activation is 0.187%.

For `Cc1noc(C)c1S(=O)(=O)Nc1ccc2c(c1)CC(=O)N([C@@H](C)CO)C[C@H](C)[C@H](CN(C)C(=O)Nc1cccc3ccccc13)O2`, the caspase activation is 0.254%.

`O=C(CCCCCCC(=O)Nc1ccccc1O)N/N=C/c1ccc(CO)o1`: the caspase activation is -0.255%.

As to `COC(=O)CCCCCCC(=O)N/N=C/c1ccc2ccccc2c1O`, the caspase activation was -1.41%.

Take `COc1ccc(NC(=O)N(C)C[C@H]2OCCCC[C@@H](C)Oc3ccc(NC(=O)NC4CCCCC4)cc3C(=O)N([C@@H](C)CO)C[C@H]2C)cc1`: the caspase activation was 0.476%.

Consider `C[C@@H]1CN([C@@H](C)CO)C(=O)c2cc(NS(=O)(=O)c3cn(C)cn3)ccc2O[C@@H]1CN(C)Cc1ccc(C(=O)Nc2ccccc2N)cc1`, for which the caspase activation is 0.311%.

For the compound `C[C@H]1CN([C@@H](C)CO)C(=O)c2cc(NC(=O)C3CCCCC3)ccc2O[C@H]1CN(C)C(=O)Nc1ccccc1`, the caspase activation is 0.892%.

As for `C[C@@H]1CCCCO[C@@H](CN(C)Cc2ccc(C(=O)O)cc2)[C@@H](C)CN([C@@H](C)CO)C(=O)c2cc(NC(=O)Nc3ccc(C(F)(F)F)cc3)ccc2O1`, the caspase activation is 0.286%.

With `COc1ccc(NC(=O)Nc2ccc3c(c2)C(=O)N([C@@H](C)CO)C[C@@H](C)[C@@H](CN(C)Cc2ccncc2)OCCCC[C@@H](C)O3)cc1`, the caspase activation is -1.58%.

Turning to `C[C@@H]1CN([C@H](C)CO)C(=O)Cc2cc(NC(=O)CCC(F)(F)F)ccc2O[C@@H]1CN(C)Cc1ccncc1`, the caspase activation was 0.918%.

Turning to `COc1ccc(NC(=O)N(C)C[C@H]2OCCCC[C@@H](C)Oc3ccc(NC(=O)c4ccncc4)cc3C(=O)N([C@@H](C)CO)C[C@H]2C)cc1`, the caspase activation was -1.47%.

On to `COc1ccc(C(=O)Nc2cccc(-n3cc(C(=O)NO)nn3)c2)cc1`, for which the caspase activation was -0.373%.

As to `COc1ccc(S(=O)(=O)Nc2ccc3c(c2)C(=O)N([C@@H](C)CO)C[C@H](C)[C@H](CN(C)S(=O)(=O)c2ccc(F)cc2)OCCCC[C@@H](C)O3)cc1`, the caspase activation is 0.149%.

For `C[C@H]1CN([C@@H](C)CO)C(=O)CCCn2cc(nn2)CO[C@@H]1CN(C)S(=O)(=O)c1cccc(C#N)c1`, the caspase activation was 0.238%.

Consider `Cc1noc(C)c1S(=O)(=O)N(C)C[C@@H]1Oc2ccc(NC(=O)Cn3cnnn3)cc2CC(=O)N([C@@H](C)CO)C[C@H]1C`, for which the caspase activation was -0.944%.

Turning to `C[C@@H]1CN([C@@H](C)CO)C(=O)Cc2cc(NC(=O)CCCCCC(=O)Nc3ccccc3N)ccc2O[C@@H]1CN(C)C(=O)NC1CCCCC1`, the caspase activation was 0.875%.
